Experimental data published in article PMC2847506 (Phytochemistry, 2010).

Key:
NF-κB p65 (RelA) subunit = NF-κB p65 (RelA) subunit (Homo sapiens, UniProt Q04206); assay: Enzyme-based ELISA NF-κB; format: biochemical
[1] = tested on: HT-29 human colon cancer cell line; assay: Cytotoxic activity against the HT-29 cell line; format: cell-based; details: for Cytotoxicity ED50: HT-29 cells
HT-29 human cancer cells = assay: In vivo hollow fiber assay, HT-29; design: species or system human cells in host mice; details: HT29, ip administration, 0.5 to 10 mg per kg per day for four days
Summary of the method: (§1)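 Murine hollow fiber model following an NCI procedure, with human cancer cells (HT-29, LNCaP, MCF-7) held in fibers. Test compound given ip at 0.5 to 10 mg/kg per day for four days, in 5% EtOH plus 5% Tween 80 in physiologic saline. Paclitaxel positive control at 2.0 mg/kg per day for four days.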

[2] = tested on: MCF-7 (human breast cancer); assay: In vivo hollow fiber assay, MCF-7; design: species or system human cells in host mice; details: MCF-7, ip administration, 0.5 to 10 mg per kg per day for four days
Summary of the method: as §1

[3] = Body weight of host mice in the hollow fiber assay; format: in vivo; details: highest two doses (10 and 5 mg/kg/day), ip, over the course of the study
Summary of the method: as §1

[4] = tested on: P-388 lymphocytic murine leukemia; details: ref Herz et al., 1981; cited from earlier work
[5] = Stability in solvents at room temperature; format: physicochemical; details: kept in CDCl3 or deuteriobenzene at room temperature; [2+2] addition
[6] = tested on: LNCaP (hormone-dependent human prostate cancer); assay: In vivo hollow fiber assay, LNCaP; design: species or system human cells in host mice; details: ip administration, 0.5 to 10 mg per kg per day for four days
Summary of the method: as §1

NF-κB p65 (RelA) subunit, sequence (Q04206 whole entry, species assumed): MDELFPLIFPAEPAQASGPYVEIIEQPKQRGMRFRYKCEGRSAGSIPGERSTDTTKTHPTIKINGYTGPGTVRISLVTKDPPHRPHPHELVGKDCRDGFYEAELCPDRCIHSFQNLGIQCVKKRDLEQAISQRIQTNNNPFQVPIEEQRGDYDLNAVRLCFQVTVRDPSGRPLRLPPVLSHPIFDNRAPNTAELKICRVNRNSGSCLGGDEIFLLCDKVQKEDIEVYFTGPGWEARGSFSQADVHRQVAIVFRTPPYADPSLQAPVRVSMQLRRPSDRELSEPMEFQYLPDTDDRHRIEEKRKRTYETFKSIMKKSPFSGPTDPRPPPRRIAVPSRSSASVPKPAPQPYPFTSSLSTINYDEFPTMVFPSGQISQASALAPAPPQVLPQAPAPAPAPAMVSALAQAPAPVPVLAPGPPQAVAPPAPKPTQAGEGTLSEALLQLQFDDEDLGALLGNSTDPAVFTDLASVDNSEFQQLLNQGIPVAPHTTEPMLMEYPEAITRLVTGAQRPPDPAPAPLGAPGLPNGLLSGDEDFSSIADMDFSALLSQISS

Substance	NF-κB Inhibition ED50 (NF-κB p65 (RelA) subunit) [µM]	Cytotoxicity ED50 [1] [µM]	change of potency of the inhibitory effect on HT-29 cells relative to compound 3 ([1]; tiglate instead of methacrylate on C-8)	inhibition of proliferation in hollow fibers (HT-29 human cancer cells)	inhibition of proliferation in hollow fibers [2]	body weight loss [3]	in vivo antitumor activity [4]	stability in solvents [5]	inhibition of proliferation in hollow fibers [6]
2-epi-glaucolide E [Compound 5]	> 10	9.4							
2α,13-diacetoxy-4α-hydroxy-8α-methacryloyloxybourbonen-12,6α-olide [Compound 6]	2.8								
8-desacyl-13-acetoxyrolandrolide-8-O-tiglate [Compound 4]		1.5	decreased around ten times						
13-acetoxyrolandrolide [Compound 3]	7.1	0.16		no inhibition of proliferation was observed	no inhibition of proliferation was observed	up to 20%	weak	partially transformed to compound 6	no inhibition of proliferation was observed
